The text below walks through data of ChEMBL document CHEMBL1139993, “Synthesis of sialic acid derivatives as ligands for the myelin-associated glycoprotein (MAG)” (Bioorg Med Chem, 2007).

For the first assay, the target named is T1, Myelin-associated glycoprotein (Homo sapiens) (UniProt P20916).
T1 sequence (whole entry): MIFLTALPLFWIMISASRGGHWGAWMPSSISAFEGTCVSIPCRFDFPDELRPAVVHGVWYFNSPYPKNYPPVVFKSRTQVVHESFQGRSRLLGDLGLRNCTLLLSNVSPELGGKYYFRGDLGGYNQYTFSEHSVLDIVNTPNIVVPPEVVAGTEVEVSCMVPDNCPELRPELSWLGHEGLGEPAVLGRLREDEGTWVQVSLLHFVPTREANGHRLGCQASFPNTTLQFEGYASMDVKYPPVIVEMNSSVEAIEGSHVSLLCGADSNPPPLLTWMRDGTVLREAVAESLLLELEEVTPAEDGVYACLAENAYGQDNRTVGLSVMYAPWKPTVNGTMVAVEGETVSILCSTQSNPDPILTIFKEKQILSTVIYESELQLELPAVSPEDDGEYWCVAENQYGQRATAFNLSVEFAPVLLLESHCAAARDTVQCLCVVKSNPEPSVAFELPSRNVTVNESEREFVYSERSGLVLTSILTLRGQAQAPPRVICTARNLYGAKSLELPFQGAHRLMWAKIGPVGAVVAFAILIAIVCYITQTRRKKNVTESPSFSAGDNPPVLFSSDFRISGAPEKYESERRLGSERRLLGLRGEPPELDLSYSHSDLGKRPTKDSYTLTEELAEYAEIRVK
The experiment in a line: Inhibition of MAG N-terminal three domains expressed in CHO cells relative to Gal-beta-(1-3)-GalNAc-OSE. It is filed as cell-based. The method in brief:
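Fc-MAG_d1–3 fusion (N-terminal three MAG domains plus human IgG Fc) was expressed in CHO cells and protein A-agarose purified, then precomplexed with alkaline phosphatase-labelled anti-Fc antibody. It was added to plates with immobilized Neu5Ac plus inhibitor, incubated overnight at 4 °C, and washed. Bound protein was read as initial rate of fluorescein release from fluorescein diphosphate. IC50 was taken from at least eight concentrations.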
The compound `CCCCCCCCCC(=O)NC[C@@H](O)[C@H](O)[C@@H]1O[C@@](OCc2ccccc2)(C(=O)O)C[C@H](O)[C@H]1NC(C)=O` yielded an Activity of 12.
Still for that read-out and setting: for `CC(=O)N[C@H]1[C@H]([C@@H](O)[C@H](O)CNC(=O)c2ccc(C(F)(F)F)cc2)O[C@@](OCc2ccccc2)(C(=O)O)C[C@@H]1O` the value was 207; for `CC(=O)N[C@H]1[C@@H]([C@H](O)[C@H](O)CNC(=O)c2ccc(-c3ccccc3)cc2)O[C@@](OCc2ccccc2)(C(=O)O)C[C@@H]1O`, 191.
Same read-out and setting: for `CC(=O)N[C@H]1[C@H]([C@@H](O)[C@H](O)CNC(=O)c2ccc(Cl)cc2)O[C@@](OCc2ccccc2)(C(=O)O)C[C@@H]1O` the value was 1070.
Still for that read-out and setting: for `CC(=O)N[C@H]1[C@@H]([C@H](O)[C@H](O)CNC(=O)c2ccccc2-c2ccccc2)O[C@@](OCc2ccccc2)(C(=O)O)C[C@@H]1O` the value was 75; for `CC(=O)N[C@H]1[C@H]([C@@H](O)[C@H](O)COCc2ccccc2)O[C@@](OCc2ccccc2)(C(=O)O)C[C@@H]1O`, 2.8; for `CC(=O)N[C@H]1[C@H]([C@@H](O)[C@H](O)CNC(=O)c2ccc([N+](=O)[O-])cc2)O[C@@](OCc2ccccc2)(C(=O)O)C[C@@H]1O`, 414.
Turning to `CC(=O)N[C@H]1[C@H]([C@@H](O)[C@H](O)CN=[N+]=[N-])O[C@@](OCc2ccccc2)(C(=O)O)C[C@@H]1O`, the Activity amounted to 0.05.
Same read-out and setting: for `CC(=O)N[C@H]1[C@H]([C@@H](O)[C@H](O)CNC(=O)c2ccc(Cl)cc2Cl)O[C@@](OCc2ccccc2)(C(=O)O)C[C@@H]1O` the value was 35.
On the same count and under the same terms, the value for `CC(=O)N[C@H]1[C@H]([C@@H](O)[C@H](O)CNC(=O)c2cccc(Cl)c2)O[C@@](OCc2ccccc2)(C(=O)O)C[C@@H]1O` was 483.
Same read-out and setting: for `CC(=O)N[C@H]1[C@H]([C@@H](O)[C@H](O)CNC(=O)c2ccc(Cl)c(Cl)c2)O[C@@](OCc2ccccc2)(C(=O)O)C[C@@H]1O` the value was 690; for `CC(=O)N[C@H]1[C@H]([C@@H](O)[C@H](O)CO)O[C@@](OCc2ccccc2)(C(=O)O)C[C@@H]1O`, 0.62.
`CCCCCC(=O)NC[C@@H](O)[C@H](O)[C@@H]1O[C@@](OCc2ccccc2)(C(=O)O)C[C@H](O)[C@H]1NC(C)=O`: the Activity was found to be 12.
Still for that read-out and setting: for `CC(=O)N[C@H]1[C@H]([C@@H](O)[C@H](O)CNC(=O)c2cc(=O)[nH]c(=O)[nH]2)O[C@@](OCc2ccccc2)(C(=O)O)C[C@@H]1O` the value was 6.7.
Still for that read-out and setting: for `CC(=O)N[C@@H]1[C@@H]([C@@H](O)[C@H](O)CNC(=O)c2ccc(C)cc2)O[C@@](OCc2ccccc2)(C(=O)O)C[C@@H]1O` the value was 806.
Still for that read-out and setting: for `CCCC(=O)NC[C@@H](O)[C@H](O)[C@@H]1O[C@@](OCc2ccccc2)(C(=O)O)C[C@H](O)[C@H]1NC(C)=O` the value was 8.6.
`CC(=O)N[C@H]1[C@H]([C@@H](O)[C@H](O)CNC(=O)c2ccccc2)O[C@@](OCc2ccccc2)(C(=O)O)C[C@@H]1O` registered an Activity of 690.
Turning to `COc1ccc(C(=O)NC[C@@H](O)[C@H](O)[C@@H]2O[C@@](OCc3ccccc3)(C(=O)O)C[C@H](O)[C@H]2NC(C)=O)cc1`, the Activity amounted to 290.

In the next assay the target is T1, Myelin-associated glycoprotein (Homo sapiens). Briefly: Inhibition of MAG N-terminal three domains expressed in CHO cells at 20 mM.
On to `CC(=O)N[C@H]1[C@H]([C@@H](O)[C@H](O)CO)O[C@](OCc2ccccc2)(C(=O)O)C[C@@H]1O`, for which the inhibition is under 50%.
